Measurements reported in ChEMBL document CHEMBL1151764, “Search for inhibitors of bacterial and human protein kinases among derivatives of diazepines[1,4] annelated with maleimide and indole cycles” (J Med Chem, 2008).
pIC50: −log10 of the molar value. Blank lines part the entries; values can stand above or below the molecule they belong to.

Tests used:
[1] = biological target: RAC-alpha serine/threonine-protein kinase (Homo sapiens, UniProt P31749); test: Inhibition of human AKT1
[2] = biological target: Serine/threonine-protein kinase B-raf (Homo sapiens, UniProt P15056, V600E); test: Inhibition of human B-RAF-V600E mutant
Serine/threonine-protein kinase B-raf, sequence (P15056 2-766 V600E limits assumed): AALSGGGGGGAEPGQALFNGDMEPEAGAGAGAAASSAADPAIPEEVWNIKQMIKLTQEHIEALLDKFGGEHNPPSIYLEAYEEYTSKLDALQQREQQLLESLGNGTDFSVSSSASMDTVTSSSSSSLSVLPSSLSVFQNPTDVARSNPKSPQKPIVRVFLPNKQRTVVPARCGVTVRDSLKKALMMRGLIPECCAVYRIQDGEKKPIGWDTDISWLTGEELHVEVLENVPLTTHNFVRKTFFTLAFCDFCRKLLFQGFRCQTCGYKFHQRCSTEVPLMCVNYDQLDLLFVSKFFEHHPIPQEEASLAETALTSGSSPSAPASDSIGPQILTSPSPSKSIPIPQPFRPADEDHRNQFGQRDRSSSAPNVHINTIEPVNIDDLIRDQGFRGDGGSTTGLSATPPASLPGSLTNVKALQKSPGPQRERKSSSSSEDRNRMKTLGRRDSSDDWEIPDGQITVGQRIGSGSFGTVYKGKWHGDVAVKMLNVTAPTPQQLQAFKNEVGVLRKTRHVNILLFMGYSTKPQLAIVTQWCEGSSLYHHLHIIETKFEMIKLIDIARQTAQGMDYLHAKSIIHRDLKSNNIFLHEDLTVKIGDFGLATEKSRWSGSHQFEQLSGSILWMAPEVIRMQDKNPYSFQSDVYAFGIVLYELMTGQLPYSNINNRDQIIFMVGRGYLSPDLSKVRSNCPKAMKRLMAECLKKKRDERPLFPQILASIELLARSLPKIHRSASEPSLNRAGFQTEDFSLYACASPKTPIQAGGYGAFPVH

[3] = biological target: T1, Cyclin-dependent kinase 2 (Homo sapiens, UniProt P24941); test: Inhibition of human CDK2/CycA
[4] = biological target: Cyclin-dependent kinase 4/cyclin D1 (Homo sapiens, UniProt P11802); test: Inhibition of human CDK4/CycD1; type: protein-complex assay
Cyclin-dependent kinase 4/cyclin D1, sequence (P11802 whole entry): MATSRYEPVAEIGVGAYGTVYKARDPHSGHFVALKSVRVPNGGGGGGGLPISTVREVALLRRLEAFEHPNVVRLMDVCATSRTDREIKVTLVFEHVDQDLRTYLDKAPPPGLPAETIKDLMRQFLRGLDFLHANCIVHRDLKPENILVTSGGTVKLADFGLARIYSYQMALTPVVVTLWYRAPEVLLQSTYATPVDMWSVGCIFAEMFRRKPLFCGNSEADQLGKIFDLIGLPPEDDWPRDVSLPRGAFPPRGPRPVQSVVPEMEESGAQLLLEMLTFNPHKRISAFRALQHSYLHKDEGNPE
Cyclin-dependent kinase 4/cyclin D1, sequence (P24385 whole entry, further chain): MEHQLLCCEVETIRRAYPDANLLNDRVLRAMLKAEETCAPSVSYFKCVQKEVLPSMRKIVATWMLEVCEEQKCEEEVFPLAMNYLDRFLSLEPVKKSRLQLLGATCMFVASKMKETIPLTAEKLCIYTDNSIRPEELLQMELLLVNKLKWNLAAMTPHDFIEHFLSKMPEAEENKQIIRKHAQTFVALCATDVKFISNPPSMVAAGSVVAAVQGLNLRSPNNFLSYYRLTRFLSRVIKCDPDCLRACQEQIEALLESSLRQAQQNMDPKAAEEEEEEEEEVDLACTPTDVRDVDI

Insulin receptor = Insulin receptor (Homo sapiens, UniProt P06213); test: Inhibition of human INSR
Insulin receptor, sequence (P06213 28-758 limits assumed): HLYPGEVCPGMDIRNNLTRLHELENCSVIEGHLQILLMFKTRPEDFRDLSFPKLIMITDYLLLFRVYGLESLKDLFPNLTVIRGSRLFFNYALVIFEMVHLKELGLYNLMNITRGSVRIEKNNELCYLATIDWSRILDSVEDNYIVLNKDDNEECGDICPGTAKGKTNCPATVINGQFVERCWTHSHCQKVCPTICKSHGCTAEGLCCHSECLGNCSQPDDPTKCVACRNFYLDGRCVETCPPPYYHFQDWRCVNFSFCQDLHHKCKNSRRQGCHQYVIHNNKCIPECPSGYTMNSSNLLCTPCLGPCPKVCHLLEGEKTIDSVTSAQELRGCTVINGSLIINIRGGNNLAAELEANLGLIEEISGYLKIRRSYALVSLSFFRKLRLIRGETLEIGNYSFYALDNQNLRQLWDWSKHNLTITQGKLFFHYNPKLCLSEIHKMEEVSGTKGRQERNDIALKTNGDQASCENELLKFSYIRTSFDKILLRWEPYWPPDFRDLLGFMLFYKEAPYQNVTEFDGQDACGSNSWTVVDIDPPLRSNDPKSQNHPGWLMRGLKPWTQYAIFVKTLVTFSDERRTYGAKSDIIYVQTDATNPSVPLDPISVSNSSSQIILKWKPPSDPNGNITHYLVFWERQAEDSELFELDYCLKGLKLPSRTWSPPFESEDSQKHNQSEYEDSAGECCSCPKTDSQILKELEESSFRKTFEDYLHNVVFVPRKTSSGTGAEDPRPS
Insulin receptor, sequence (P06213 763-1382 limits assumed): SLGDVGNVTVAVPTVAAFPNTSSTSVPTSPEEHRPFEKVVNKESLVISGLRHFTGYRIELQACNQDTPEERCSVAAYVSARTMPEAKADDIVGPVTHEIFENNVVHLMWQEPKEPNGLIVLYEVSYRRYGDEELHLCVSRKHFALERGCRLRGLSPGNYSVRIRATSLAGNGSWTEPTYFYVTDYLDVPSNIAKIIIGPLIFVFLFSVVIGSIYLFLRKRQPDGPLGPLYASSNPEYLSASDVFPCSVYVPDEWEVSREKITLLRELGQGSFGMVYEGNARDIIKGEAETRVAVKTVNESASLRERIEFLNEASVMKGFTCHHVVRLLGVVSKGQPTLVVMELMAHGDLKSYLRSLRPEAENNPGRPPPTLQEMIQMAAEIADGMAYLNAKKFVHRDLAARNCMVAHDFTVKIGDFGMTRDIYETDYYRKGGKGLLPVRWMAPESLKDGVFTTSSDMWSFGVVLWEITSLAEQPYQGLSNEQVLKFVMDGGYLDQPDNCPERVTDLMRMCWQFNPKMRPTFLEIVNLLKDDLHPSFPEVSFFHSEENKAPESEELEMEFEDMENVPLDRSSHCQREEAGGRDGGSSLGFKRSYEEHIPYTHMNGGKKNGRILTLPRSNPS

[5] = biological target: Hepatocyte growth factor receptor (Homo sapiens, UniProt P08581); test: Inhibition of human MET
Hepatocyte growth factor receptor, sequence (P08581 whole entry): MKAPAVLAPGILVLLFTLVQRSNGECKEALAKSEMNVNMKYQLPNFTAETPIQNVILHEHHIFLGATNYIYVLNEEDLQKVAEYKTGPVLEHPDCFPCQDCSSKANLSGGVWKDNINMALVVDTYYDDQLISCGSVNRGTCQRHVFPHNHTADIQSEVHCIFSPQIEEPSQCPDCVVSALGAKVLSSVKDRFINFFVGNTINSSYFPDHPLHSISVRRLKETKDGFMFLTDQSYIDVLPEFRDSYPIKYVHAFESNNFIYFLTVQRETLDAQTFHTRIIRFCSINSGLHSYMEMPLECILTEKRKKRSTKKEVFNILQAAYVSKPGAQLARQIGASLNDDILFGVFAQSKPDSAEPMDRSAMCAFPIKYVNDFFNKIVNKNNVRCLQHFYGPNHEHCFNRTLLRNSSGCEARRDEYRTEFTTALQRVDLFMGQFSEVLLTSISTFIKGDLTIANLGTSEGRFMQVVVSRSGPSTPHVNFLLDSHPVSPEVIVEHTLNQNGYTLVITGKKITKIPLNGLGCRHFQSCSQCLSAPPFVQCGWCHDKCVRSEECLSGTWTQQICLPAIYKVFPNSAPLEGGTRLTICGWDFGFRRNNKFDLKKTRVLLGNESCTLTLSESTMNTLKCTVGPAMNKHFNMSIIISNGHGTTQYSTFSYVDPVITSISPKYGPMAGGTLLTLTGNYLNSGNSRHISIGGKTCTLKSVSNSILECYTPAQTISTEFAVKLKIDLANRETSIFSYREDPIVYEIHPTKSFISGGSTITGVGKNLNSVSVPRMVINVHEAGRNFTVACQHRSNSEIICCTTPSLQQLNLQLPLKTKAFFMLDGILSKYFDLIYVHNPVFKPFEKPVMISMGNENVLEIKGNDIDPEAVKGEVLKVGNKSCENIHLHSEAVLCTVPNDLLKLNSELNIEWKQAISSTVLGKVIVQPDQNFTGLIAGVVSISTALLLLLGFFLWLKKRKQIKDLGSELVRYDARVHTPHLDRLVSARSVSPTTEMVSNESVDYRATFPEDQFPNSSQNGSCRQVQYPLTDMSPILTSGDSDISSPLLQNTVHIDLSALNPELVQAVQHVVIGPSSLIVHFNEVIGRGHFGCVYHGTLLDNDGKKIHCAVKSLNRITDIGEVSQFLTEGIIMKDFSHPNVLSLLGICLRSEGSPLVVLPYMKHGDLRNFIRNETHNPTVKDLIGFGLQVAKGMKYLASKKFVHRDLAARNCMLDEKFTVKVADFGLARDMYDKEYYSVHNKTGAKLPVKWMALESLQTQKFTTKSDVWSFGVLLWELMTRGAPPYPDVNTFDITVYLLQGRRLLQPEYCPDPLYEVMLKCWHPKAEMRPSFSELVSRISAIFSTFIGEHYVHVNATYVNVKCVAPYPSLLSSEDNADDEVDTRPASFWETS

[6] = biological target: Platelet-derived growth factor receptor beta (Homo sapiens, UniProt P09619); test: Inhibition of human PDGFRbeta
[7] = biological target: Serine/threonine-protein kinase PLK1 (Homo sapiens, UniProt P53350); test: Inhibition of human PLK1
Serine/threonine-protein kinase PLK1, sequence (P53350 whole entry): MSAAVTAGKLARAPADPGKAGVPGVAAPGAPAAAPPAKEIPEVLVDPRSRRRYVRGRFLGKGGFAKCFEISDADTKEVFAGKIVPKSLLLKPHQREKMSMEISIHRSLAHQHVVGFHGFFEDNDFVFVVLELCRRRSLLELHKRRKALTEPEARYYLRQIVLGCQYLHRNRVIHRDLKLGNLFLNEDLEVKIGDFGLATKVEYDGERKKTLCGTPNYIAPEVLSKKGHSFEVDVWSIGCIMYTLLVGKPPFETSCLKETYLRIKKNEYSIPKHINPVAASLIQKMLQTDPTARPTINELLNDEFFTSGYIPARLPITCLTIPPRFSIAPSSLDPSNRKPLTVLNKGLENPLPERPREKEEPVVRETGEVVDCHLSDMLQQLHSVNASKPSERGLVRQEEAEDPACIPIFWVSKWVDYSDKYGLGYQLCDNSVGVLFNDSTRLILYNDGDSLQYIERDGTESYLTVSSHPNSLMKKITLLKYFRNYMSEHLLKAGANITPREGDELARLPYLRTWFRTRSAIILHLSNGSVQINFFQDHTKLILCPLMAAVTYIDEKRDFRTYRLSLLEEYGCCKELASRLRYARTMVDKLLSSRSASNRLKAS

[8] = biological target: Proto-oncogene tyrosine-protein kinase Src (Homo sapiens, UniProt P12931); test: Inhibition of human SRC
Ephrin type-B receptor 4 = biological target: T2, Ephrin type-B receptor 4 (Homo sapiens, UniProt P54760); test: Inhibition of human EPHB4
T2 sequence (P54760 whole entry): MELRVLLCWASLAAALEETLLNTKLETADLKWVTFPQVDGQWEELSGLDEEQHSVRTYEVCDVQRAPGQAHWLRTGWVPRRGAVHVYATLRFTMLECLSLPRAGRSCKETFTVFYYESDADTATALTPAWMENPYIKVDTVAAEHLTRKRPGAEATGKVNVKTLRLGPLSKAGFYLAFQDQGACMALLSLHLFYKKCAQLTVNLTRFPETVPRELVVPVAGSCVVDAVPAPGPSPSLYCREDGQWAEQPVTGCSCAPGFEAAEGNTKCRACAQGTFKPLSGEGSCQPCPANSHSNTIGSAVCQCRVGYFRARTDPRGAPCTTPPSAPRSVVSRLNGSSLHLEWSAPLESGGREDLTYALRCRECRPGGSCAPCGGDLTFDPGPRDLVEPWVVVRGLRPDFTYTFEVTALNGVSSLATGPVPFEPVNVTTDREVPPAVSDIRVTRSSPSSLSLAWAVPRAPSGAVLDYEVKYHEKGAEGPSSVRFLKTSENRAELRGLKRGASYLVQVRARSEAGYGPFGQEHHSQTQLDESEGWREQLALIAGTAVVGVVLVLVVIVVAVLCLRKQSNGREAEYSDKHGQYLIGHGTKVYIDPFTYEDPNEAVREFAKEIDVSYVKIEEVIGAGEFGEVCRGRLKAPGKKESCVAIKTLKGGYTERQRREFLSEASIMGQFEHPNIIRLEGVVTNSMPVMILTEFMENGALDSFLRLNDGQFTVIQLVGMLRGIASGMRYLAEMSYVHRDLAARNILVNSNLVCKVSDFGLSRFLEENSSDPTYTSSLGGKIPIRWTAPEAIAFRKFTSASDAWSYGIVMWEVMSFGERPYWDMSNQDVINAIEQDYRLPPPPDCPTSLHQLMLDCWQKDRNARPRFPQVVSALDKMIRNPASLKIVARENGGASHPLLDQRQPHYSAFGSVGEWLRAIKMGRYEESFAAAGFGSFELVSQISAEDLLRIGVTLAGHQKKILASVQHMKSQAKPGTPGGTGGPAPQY

[9] = biological target: Receptor tyrosine-protein kinase erbB-2 (Homo sapiens, UniProt P04626); test: Inhibition of human ERBB2
Focal adhesion kinase 1 = Focal adhesion kinase 1 (Homo sapiens, UniProt Q05397); test: Inhibition of human FAK
[10] = biological target: Insulin-like growth factor 1 receptor (Homo sapiens, UniProt P08069); test: Inhibition of human IGF1R
[11] = biological target: Vascular endothelial growth factor receptor 2 (Homo sapiens, UniProt P35968); test: Inhibition of human VEGFR2
[12] = biological target: T1, Cyclin-dependent kinase 2; test: Inhibition of human CDK2/Cyc2
Streptomyces coelicolor [13] = test: Inhibition of Ca(2+))/phosphatidylserine/diacylglycerol-dependent aph8 phosphorylation in Streptomyces coelicolor cell lysate assessed as [32Pi] incorporation into aph8 at 500 nM by microplate scintillation counter relative to control; set-up: scale not given: the % may be the effect or the level left
In short: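 Radiometric in vitro assay of actinobacterial protein kinases. Kinases incubated under standard conditions with [γ-³²P]ATP and aphVIII as substrate, with or without modulators or inhibitors. Read-out was incorporation of the γ-phosphoryl residue into aphVIII.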

Streptomyces coelicolor [14] = test: Inhibition of aph8-induced kanamycin phosphorylation in Streptomyces coelicolor cell lysate assessed as [32Pi] incorporation into kanamycin at 10 uM by microplate scintillation counter relative to control; set-up: scale not given: the % may be the effect or the level left
Streptomyces lividans [15] = test: Inhibition of aph8 positive Streptomyces lividans at 75 uM after 20 hrs by paper disk method; type: functional; conditions: read-out: IZ
In short: (§1)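 Test culture was Streptomyces lividans carrying plasmid pSU23 with the aphVIII gene, whose kanamycin-inactivating activity depends on Ser/Thr kinase phosphorylation. Paper disks (7 mm) held kanamycin (5 µg/disk) plus test compound at subtoxic amounts, about half the minimal growth-inhibitory dose. Disks went on plates of log-phase cells at 28 °C for 20 h. Read-out was lysis zone diameter.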

Streptomyces lividans [16] = test: Inhibition of aph8 positive Streptomyces lividans at 150 uM after 20 hrs by paper disk method; type: functional; conditions: read-out: IZ; in short: as §1
Streptomyces lividans [17] = test: Inhibition of aph8 positive Streptomyces lividans at 300 uM after 20 hrs by paper disk method; type: functional; conditions: read-out: IZ; in short: as §1
Streptomyces lividans [18] = test: Inhibition of aph8 positive Streptomyces lividans at 600 uM after 20 hrs by paper disk method; type: functional; conditions: read-out: IZ; in short: as §1
Streptomyces lividans [19] = test: Inhibition of aph8 positive Streptomyces lividans at 1200 uM after 20 hrs by paper disk method; type: functional; conditions: read-out: IZ; in short: as §1
Streptomyces lividans [20] = test: Inhibition of aph8 positive Streptomyces lividans at 25 uM after 20 hrs by paper disk method; type: functional; conditions: read-out: IZ; in short: as §1
Streptomyces lividans [21] = test: Inhibition of aph8 positive Streptomyces lividans at 50 uM after 20 hrs by paper disk method; type: functional; conditions: read-out: IZ; in short: as §1
Streptomyces lividans [22] = test: Inhibition of aph8 positive Streptomyces lividans at 100 uM after 20 hrs by paper disk method; type: functional; conditions: read-out: IZ; in short: as §1
Streptomyces lividans [23] = test: Inhibition of aph8 positive Streptomyces lividans at 200 uM after 20 hrs by paper disk method; type: functional; conditions: read-out: IZ; in short: as §1
Streptomyces lividans [24] = test: Inhibition of aph8 positive Streptomyces lividans at 400 uM after 20 hrs by paper disk method; type: functional; conditions: read-out: IZ; in short: as §1
Angiopoietin-1 receptor = Angiopoietin-1 receptor (Homo sapiens, UniProt Q02763); test: Inhibition of human TIE2
[25] = biological target: Epidermal growth factor receptor (Homo sapiens, UniProt P00533); test: Inhibition of human EGFR
[26] = biological target: Vascular endothelial growth factor receptor 3 (Homo sapiens, UniProt P35916); test: Inhibition of human VEGFR3
[27] = biological target: T3, NUAK family SNF1-like kinase 1 (Homo sapiens, UniProt O60285); test: Inhibition of human ARK5
T3 sequence (O60285 whole entry): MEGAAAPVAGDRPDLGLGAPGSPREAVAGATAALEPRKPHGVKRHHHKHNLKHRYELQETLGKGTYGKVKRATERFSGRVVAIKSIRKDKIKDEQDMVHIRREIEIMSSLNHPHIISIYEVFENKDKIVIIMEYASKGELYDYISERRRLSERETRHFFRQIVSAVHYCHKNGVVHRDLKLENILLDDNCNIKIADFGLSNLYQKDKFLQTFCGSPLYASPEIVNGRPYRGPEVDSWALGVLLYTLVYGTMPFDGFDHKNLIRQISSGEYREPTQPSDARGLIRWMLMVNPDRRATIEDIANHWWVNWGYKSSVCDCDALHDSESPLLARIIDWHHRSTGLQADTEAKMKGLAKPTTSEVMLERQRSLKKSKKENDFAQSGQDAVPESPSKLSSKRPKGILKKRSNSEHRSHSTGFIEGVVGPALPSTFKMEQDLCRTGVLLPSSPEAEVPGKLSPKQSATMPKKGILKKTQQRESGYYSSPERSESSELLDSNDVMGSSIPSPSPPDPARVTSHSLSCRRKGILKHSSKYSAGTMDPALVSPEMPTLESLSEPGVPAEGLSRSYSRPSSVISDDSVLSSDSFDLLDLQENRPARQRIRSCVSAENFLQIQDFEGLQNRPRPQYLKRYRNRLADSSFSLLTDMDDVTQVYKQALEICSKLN

pIC50 [12]: 5.37
SMILES: N=C(N)SCCCN1C(=O)C2=C(C1=O)n1ccc3cccc(c31)C1Cc3ccccc3N21 (stereo unspecified)

Activity (Streptomyces coelicolor [13]): 152%
Activity (Streptomyces coelicolor [14]): 95%
SMILES: CN(C)CCCn1cc(C2=C(c3c[nH]c4ccccc34)C(=O)NC2=O)c2ccccc21 [GF-109203]
zone of inhibition at 75 µM (Streptomyces lividans [15]): 0 mm
zone of inhibition at 150 µM (Streptomyces lividans [16]): 0 mm
zone of inhibition at 300 µM (Streptomyces lividans [17]): 7.5 mm
zone of inhibition at 600 µM (Streptomyces lividans [18]): 9 mm
zone of inhibition at 1200 µM (Streptomyces lividans [19]): 10 mm

pIC50 [27]: 5.01
pIC50 [2]: 5.08
pIC50 [3]: 5.20
pIC50 [4]: 5.21
pIC50 (Insulin receptor): 5.20
pIC50 [5]: 5.13
pIC50 [6]: 5.17
pIC50 [25]: 5.00
pIC50 (Ephrin type-B receptor 4): 5.41
SMILES: CNC(=N)SCCCn1c(=O)c2c(c1=O)n1c3ccccc3cc1c1cccc3ccn2c31

The next lines start with the molecule.

SMILES: N=C(N)SCCCn1c(=O)c2c(c1=O)n1c3ccccc3cc1c1cccc3ccn2c31
pIC50 [1]: 5.05
pIC50 [2]: 5.92
pIC50 [3]: 5.44
pIC50 [4]: 5.57
pIC50 (Insulin receptor): 5.59
pIC50 [5]: 5.48
pIC50 [6]: 5.38
pIC50 [7]: 5.00
pIC50 [8]: 5.42
pIC50 (Ephrin type-B receptor 4): 5.64
pIC50 [9]: 5.11
pIC50 (Focal adhesion kinase 1): 5.36
pIC50 [10]: 5.40
pIC50 [11]: 5.39

SMILES: CCN(CC)Cc1cn2c3c(cccc13)C1Cc3ccccc3N1C1=C2C(=O)N(C)C1=O (stereo unspecified)
Activity (Streptomyces coelicolor [13]): 94%
Activity (Streptomyces coelicolor [14]): 93%
zone of inhibition at 25 µM (Streptomyces lividans [20]): 0 mm
zone of inhibition at 50 µM (Streptomyces lividans [21]): 0 mm
zone of inhibition at 100 µM (Streptomyces lividans [22]): 7.5 mm
zone of inhibition at 200 µM (Streptomyces lividans [23]): 12 mm
zone of inhibition at 400 µM (Streptomyces lividans [24]): 14 mm

SMILES: N=C(Nc1ccccc1)SCCCN1C(=O)C2=C(C1=O)n1ccc3cccc(c31)C1Cc3ccccc3N21 (stereo unspecified)
pIC50 [3]: 5.29
pIC50 [4]: 5.10
pIC50 (Angiopoietin-1 receptor): 5.05
pIC50 [25]: 5.02
pIC50 [10]: 5.64
pIC50 [11]: 5.37
pIC50 [26]: 5.02

SMILES: CCNC(=N)SCCCN1C(=O)C2=C(C1=O)n1ccc3cccc(c31)C1Cc3ccccc3N21 (stereo unspecified)
pIC50 [3]: 5.17

SMILES: CNC(=N)SCCCN1C(=O)C2=C(C1=O)n1ccc3cccc(c31)C1Cc3ccccc3N21 (stereo unspecified)
pIC50 [2]: 5.10
pIC50 [3]: 5.28
pIC50 [4]: 5.24
pIC50 (Insulin receptor): 5.29
pIC50 [5]: 5.17
